Screening results from PubChem.
AF4-AF9 inh: blocks AF4 peptide binding to human AF9 | P42568 | AlphaScreen, biotin-AF4 peptide binding to FLAG-AF9 | inhibition, % at 10 µM | actives 0.47% (n = 350,000);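 active means every replicate reaching a set inhibition limit, whatever the replicate mean, cut at about 25% in these data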;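 further: 0% = plate neutral control median and 100% = total signal loss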
XiGFP reactiv: reactivates the inactive X chromosome in mouse fibroblasts | XiGFP mouse fibroblasts, % GFP-positive cells imaging, 3 d; cells co-treated with 5-aza-dC sensitizer; scaled so ellipticine positive control = 100% | activation, % at 7.58 µM | actives 0.055% (n = 360,000) | AID 743238;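 active means mean normalized replicate activation at least 10% and every replicate at or above 10%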;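 further: 0% = median of on-plate neutral control wells and 100% = ellipticine 6 µM median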
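material = 68-5-11 XiGFP fibroblast line | medium = DMEM plus 5-aza-dC sensitizer | schedule = 3 days compound exposure | benchmarks = positive control ellipticine, 6 µM final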
RAD54 branch: RAD54 (human) branch migration inhibition; Q92698; RAD54 Holliday junction branch migration, FAM/BHQ fluorescence; inhibition, % at 10.4 µM; actives 0.14% (n = 360,000); AID 602329;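 active means mean normalized replicate activity at least 40 and at least half of replicates scoring 40 or more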;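 further: 0% = median of neutral control wells and 100% = median of positive control wells; inhibitors cause a drop in the FAM fluorescence signal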
RAD52 inh: RAD52 (human) annealing inhibition. actives 0.46% (n = 360,000). P43351. inhibition, % at 18.7 µM. AID 651710. recombinant RAD52 DNA annealing, FRET fluorescence;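 active means every replicate showing at least 50% inhibition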
S100A4 inh HTS: blocks human S100A4 binding to myosin IIA peptide; AID 652163; actives 0.14% (n = 360,000); S100A4/TAMRA-MyoIIA peptide fluorescence polarization; inhibition, % at 10.7 µM;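 active means mean inhibition of at least 70% across replicates, with every replicate also reaching that level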
Target sequence (P26447 whole entry, looked up): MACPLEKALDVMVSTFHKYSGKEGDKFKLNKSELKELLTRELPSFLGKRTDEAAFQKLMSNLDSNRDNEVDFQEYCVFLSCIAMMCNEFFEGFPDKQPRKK
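Material: S100A4 monomer (human). Medium: Calcium-containing HEPES buffer, pH 7.2. Probe or stimulus: labelled myosin peptide probe, 5 nM. Compound dosing: one concentration per compound. Timing: polarization read 5 min after assay mix addition, stable 5–60 min. Benchmarks: DMSO as neutral control, TFP as positive control.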
CASP6 VEID inh: inhibitors of human caspase-6; P55212; purified caspase-6, Z-VEID-R110 cleavage fluorescence; inhibition, % at 12.5 µM; actives 0.53% (n = 350,000);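 active means mean inhibition across replicates at least about 35%, with every replicate also reaching that limit, limit read from the data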;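 further: 0% = median of neutral control wells and 100% = no fluorescence left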
Target sequence (P55212 24-179 limits assumed): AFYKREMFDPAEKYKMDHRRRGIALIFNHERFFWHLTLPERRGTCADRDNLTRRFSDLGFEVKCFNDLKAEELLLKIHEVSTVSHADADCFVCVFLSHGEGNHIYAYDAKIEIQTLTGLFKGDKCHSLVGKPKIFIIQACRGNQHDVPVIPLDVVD
Target sequence (P55212 194-293 limits assumed): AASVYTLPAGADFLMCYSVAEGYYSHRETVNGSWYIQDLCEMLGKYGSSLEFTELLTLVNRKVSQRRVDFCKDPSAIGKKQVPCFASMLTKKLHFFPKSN
Active calls of the source: *; / = no result given; ! = repeats disagree. Most compounds without a hit are left out; they make up all but 1.3% or so of the library.

SMILES | AF4-AF9 inh | XiGFP reactiv | RAD54 branch | RAD52 inh | S100A4 inh HTS | CASP6 VEID inh
Cc1ccc(S(=O)(=O)N2C[C@@H]3N[C@H](C2)C3c2ccc(-c3cccc(C#N)c3)cc2)cc1 (stereo not given in full) | -4 | 0 | / | 82*! | -2 | -1
CCOc1ccc(NC(=S)NC23CC4CC(CC(C4)C2)C3)cc1 | -6 | 0 | 8 | -29 | 1 | 0
NC1=NC[C@@H](Cc2ccc(O)cc2)N1CCc1cccc2ccccc12 | 12 | 0 | 14 | 16 | -7 | -9
Cc1ccc(C)c(NC(=O)C2CCCN(S(=O)(=O)c3c(C)noc3/C=C/N(C)C)C2)c1 (stereo not given) | 3 | 0 | -1 | -90 | 122* | 6
CO[C@@H]1CN(C)C(=O)c2cc(NC(C)=O)ccc2OC[C@@H](C)N(CCC(F)(F)F)C[C@@H]1C | -16 | 1 | 5 | 19 | -95 | 2
COc1ccc(NC(=O)CSc2sc3c(O)cc(=O)[nH]c3c2C#N)c(OC)c1 | -6 | 0 | -5 | -11 | -6 | 59*
CCN(c1ccccc1)c1ncnc2c1cnn2-c1ccccc1 | 28* | 0 | 3 | -6 | -12 | -2
COc1cc(NCCCCCCCN)c2ncccc2c1 | / | / | -1 | / | / | /
CC(=O)N(C)C[C@H]1Oc2cc(C#CCC(C)C)ccc2S(=O)(=O)N([C@H](C)CO)C[C@H]1C | 0 | -1 | -3 | 0 | -3 | 0
O=C(CSc1n[nH]c(-c2ccco2)n1)Nc1ccccc1Cl | 0 | 0 | / | -16 | -10 | 1
CCC(=O)Nc1c(C#N)c2nc3ccccc3nc2n1-c1ccc(C)cc1 | -11 | 0 | / | -37 | 1 | 54*
CCn1c(CNC(=O)COc2ccc(C(C)C)cc2)nnc1SCC(=O)Nc1ccccc1F | / | / | -5 | -15 | 9 | 53*
O=C([C@@H]1[C@@H](CO)[C@@H]2Cn3c(cccc3=O)[C@H]1N2C(=O)CC1CC1)N1CCCCC1 | -1 | 0 | 8 | -1 | 3 | -1
O=C(Cc1c(O)c2ccccc2oc1=O)c1ccc(F)cc1 | 47* | 0 | -12 | -9 | -2 | -1
Cc1ccc(Cl)cc1NC(=O)CSc1sc2c(O)cc(=O)[nH]c2c1C#N | 3 | 0 | 3 | -45 | -7 | 44*
O=C(C[C@H]1CC[C@@H]2[C@H](COC[C@H](O)CN2C(=O)Nc2ccc3c(c2)OCO3)O1)N1CCN(c2ccccc2)CC1 | -1 | 0 | 3 | -42 | 123* | -10
CCCC(=O)NC(c1cccc([N+](=O)[O-])c1)c1ccc2cccnc2c1O (stereo not given) | 34* | 3 | -10 | -31 | 6 | -6
Cc1ccc(S(=O)(=O)C(NC(=O)c2ccccc2)=C(Cl)Cl)cc1 | / | / | -4 | / | / | /
COc1ccc(NC(=O)Nc2ccc3c(c2)C(=O)N([C@H](C)CO)C[C@@H](C)[C@@H](CN(C)S(=O)(=O)c2ccc(Cl)cc2)OCCCC[C@H](C)O3)cc1 | -2 | 0 | -1 | -3 | -6 | -4
N#Cc1c(NC(=O)c2ccc([N+](=O)[O-])o2)sc2c1CCC2 | 11 | 0 | -5 | 7 | -2 | 59*
O=C(Cn1nc(CNc2ccc(Br)cc2)[n+]2c1CCCCC2)c1ccc([N+](=O)[O-])cc1 | 28* | 0 | 8 | 35 | 5 | 16
COc1cc(/C=C(/C#N)C(=O)Nc2ccccc2)ccc1OCc1ccc(C(=O)O)cc1 | -7 | 0 | / | -53 | 7 | 37*
COc1ccc(-c2c(C)nn3c(-c4ccccc4)cc(C)nc23)cc1 | 27* | 0 | -10 | -15 | -1 | -1
COc1cccc(-c2ccc3c(c2)O[C@@H](CN(C)C(=O)C2CCOCC2)[C@@H](C)CN([C@H](C)CO)S3(=O)=O)c1 | 0 | -1 | 2 | -2 | 0 | 5
Cc1ccccc1S(=O)(=O)N1C[C@@H](O)COC[C@H]2O[C@H](CC(=O)NCc3ccccc3Cl)CC[C@@H]21 | 6 | 0 | -9 | 10 | 7 | -1
SMILES | AF4-AF9 inh | XiGFP reactiv | RAD54 branch | RAD52 inh | S100A4 inh HTS | CASP6 VEID inh
C[C@@H]1CCCCO[C@@H](CN(C)C(=O)CCCN(C)C)[C@@H](C)CN([C@H](C)CO)C(=O)c2cc(NC(=O)c3ccncc3)ccc2O1 | / | 0 | 6 | / | / | /
CC(C)CC#Cc1cnc2c(c1)C(=O)N([C@H](C)CO)C[C@@H](C)[C@H](CN(C)Cc1ccccc1F)O2 | 6 | -1 | -9 | 3 | 15 | -2
COc1ccc(NC(=O)Nc2ccc3c(c2)CC(=O)N([C@H](C)CO)C[C@H](C)[C@@H](CN(C)S(=O)(=O)c2ccc(F)cc2)O3)cc1 | 5 | 15* | -3 | -26 | -7 | 0
O=C(Cn1nc(CNc2ccc(Cl)cc2)[n+]2c1CCCCC2)c1ccc(Br)cc1 | / | 0 | 11 | / | / | /
COc1ccc(-c2ccc3c(c2)[C@@H]2[C@@H](CCN2C(=O)C2CCCC2)[C@H](CO)N3C)cc1 | 35* | 0 | / | 24 | -10 | 2
CCN1CCN(C(=O)C(C)Nc2ccc(OC)cc2OC)CC1 (stereo not given) | 26* | 2 | 12 | -41 | -11 | 0
COc1cccc(NC(=O)N2[C@@H]3CNC[C@H]2C3c2ccc(-c3cccc(OC)c3)cc2)c1 (stereo not given in full) | 4 | 0 | / | 66*! | 4 | 2
COc1ccc(NC(=O)Nc2ccc3c(c2)CC(=O)N([C@@H](C)CO)C[C@H](C)[C@@H](CN(C)S(=O)(=O)c2ccc(F)cc2)O3)cc1 | 2 | -1 | 2 | -12 | -1 | -3
O=C1CCCC2=C1C(c1ccc(O)c(O)c1)c1c(ccc3ncccc13)N2 (stereo not given) | 4 | 0 | / | 2 | -4 | 62*
NCC[C@H]1CC[C@H](NC(=O)CCN2CCCCC2)[C@@H](CO)O1 | 28* | 0 | -8 | -11 | -3 | -1
C=CCNC(=S)N1CCC(C(=O)c2ccc(Cl)cc2)CC1 | -1 | 0 | 2 | -7 | -8 | 64*
Cn1c(SCC(=O)c2ccc(O)c(O)c2)nnc1-c1cccs1 | 0 | 0 | / | -5 | 13 | 40*
O=S(=O)(c1ccccc1)N1CCCCN2[C@@H](CO)[C@H](c3ccc(-c4ccccc4F)cc3)[C@@H]2C1 | / | 0 | -1 | -7 | / | /
